Assay results: ChEMBL document CHEMBL1157494, “Reduction in post-prandial hyperglycemic excursion through alpha-glucosidase inhibition by beta-acetamido carbonyl compounds” (Bioorg Med Chem Lett, 2008)
The source made the active and inactive calls. No cut-off for these calls is given here.

Tests used:
Rattus norvegicus [1] = organism: Rattus norvegicus; assay: Inhibition of rat intestinal alpha-glucosidase activity at 50 ug
How it was run: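 Rat intestinal α-glucosidase assayed in vitro. Compound added as 50 µg from a 5 mg/mL DMSO stock. Percent inhibition run in triplicate and given as mean SD.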

[2] = Inhibition of rat intestinal alpha-glucosidase activity
Rattus norvegicus [3] = assay: Antihyperglycemic activity in Wistar rat assessed as reduction in postprandial blood glucose rise at 100 mg/kg, po by carbohydrate tolerance test; assay type: functional, organism-based; design: dose 100 mg/kg
How it was run: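 Rats housed at 22 °C under a 12 h light-dark cycle, six per group, then fasted overnight. Basal plasma glucose was measured by glucose oxidase on retro-orbital EDTA blood. Compounds were suspended in normal saline and given orally at 100 mg/kg; controls received saline only. Delta-glycemia was read at 30–120 min, shown as mean SD and compared by ANOVA with Bonferroni.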

**Q.** Which inhibition (Rattus norvegicus [1]) does the source give for `CC(=O)NC(CC(=O)c1ccc([N+](=O)[O-])cc1)c1ccc([N+](=O)[O-])cc1` (centres undefined) here?
**A.** 52.7%

**Q.** With `CC(=O)NC(CC(=O)c1ccc(Br)cc1)c1ccc(F)cc1` (centres undefined) as the compound, how does the inhibition (Rattus norvegicus [1]) read?
**A.** 2.7%

**Q.** For `CC(=O)NC(CC(=O)c1ccc(F)cc1)c1ccc(O)cc1` (centres undefined), which inhibition (Rattus norvegicus [1]) is on record?
**A.** 60.1%

**Q.** What about the IC50 [2] of the same compound?
**A.** 72.8 µM

**Q.** Which inhibition (Rattus norvegicus [1]) does the source give for `CC(=O)NC(CC(=O)c1ccc(F)cc1)c1ccc(F)cc1` (centres undefined) here?
**A.** 55.1%

**Q.** For `CC(=O)NC(CC(=O)c1ccc(Br)cc1)c1ccc(C)cc1` (centres undefined), which inhibition (Rattus norvegicus [1]) is on record?
**A.** 95.1%

**Q.** What about the IC50 [2] of the same compound?
**A.** 5.53 µM

**Q.** What about the Activity (Rattus norvegicus [3]) of the same compound?
**A.** Active

**Q.** What does the source list for `CC(=O)NC(CC(=O)c1ccc([N+](=O)[O-])cc1)c1ccc(C)cc1` (centres undefined)?
**A.** inhibition (Rattus norvegicus [1]): 85%; IC50 [2]: 9.07 µM; Activity (Rattus norvegicus [3]): Active

**Q.** Which inhibition (Rattus norvegicus [1]) does the source give for `CC(=O)NC(CC(=O)c1ccccc1)c1ccc([N+](=O)[O-])cc1` (centres undefined) here?
**A.** 72.2%

**Q.** What about the IC50 [2] of the same compound?
**A.** 25.6 µM

**Q.** For `C[C@H]1O[C@H](O[C@H]2[C@H](O)[C@@H](O)[C@@H](O[C@H]3[C@H](O)[C@@H](O)[C@H](O)O[C@@H]3CO)O[C@@H]2CO)[C@H](O)[C@@H](O)[C@@H]1N[C@H]1C=C(CO)[C@@H](O)[C@H](O)[C@H]1O`, which Activity (Rattus norvegicus [3]) is on record?
**A.** Active
